Active and inactive are the calls of the source.
Columns and labels:
Escherichia coli = assay: Antimicrobial activity against Escherichia coli assessed as decrease in cell viability at 1.56 to 100 uM after 24 hrs; format: functional, organism-based
In short: (§1)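 Compounds in DMSO dispensed at a range of concentrations into 384-well plates. Each test strain was grown to OD620 ~0.5, diluted 2000-fold in LB medium and added to the wells. Plates were incubated 24 h at 37 °C. Viability was read as absorbance at 620 nm.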

Micrococcus luteus = assay: Antimicrobial activity against Micrococcus luteus assessed as decrease in cell viability at 1.56 to 100 uM after 24 hrs; format: functional, organism-based; in short: as §1
Staphylococcus aureus = assay: Antimicrobial activity against Staphylococcus aureus assessed as decrease in cell viability at 1.56 to 100 uM after 24 hrs; format: functional, organism-based; in short: as §1
Bacillus subtilis = assay: Antimicrobial activity against Bacillus subtilis assessed as decrease in cell viability at 1.56 to 100 uM after 24 hrs; format: functional, organism-based; in short: as §1
SK-OV-3 = assay: Cytotoxicity against human SKOV3 cells assessed as decrease in cell viability at 0.01 to 100 uM after 72 hrs by WST-8 assay; format: functional, cell-based
Homo sapiens = species: Homo sapiens; assay: Cytotoxicity against human ACC-MESO1 cells assessed as decrease in cell viability at 0.01 to 100 uM after 72 hrs by WST-8 assay; format: functional, cell-based
Jurkat = assay: Cytotoxicity against human Jurkat cells assessed as decrease in cell viability at 0.01 to 100 uM after 72 hrs by WST-8 assay; format: functional, cell-based

Measured: Activity

Cc1ccccc1/C=C/CCC(=O)NC1=C(O)CCC1=O
inactive: all assays above

Cc1ccccc1/C=C/C=C/C=C/C=C/C(=O)NC1=C(O)CCC1=O
inactive: all assays above
